# Source: ChEMBL document CHEMBL2375329, “A diazen-1-ium-1,2-diolate analog of 7-azabenzobicyclo[2.2.1]heptane: synthesis, nitric oxide and nitroxyl release, in vitro hemodynamic, and anti-hypertensive studies” (Bioorg Med Chem Lett, 2013)
# Tests used:
# [1] = Induction of nitric oxide release in phosphate buffer solution after 1.5 hrs by Griess method relative to control; assay type: physicochemical
# Procedure, shortened: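 Test compound at 5.0×10^-2 mM was incubated in phosphate buffer pH 7.4 at 37 °C for 1.5 h. NO was estimated indirectly as nitrite by the Griess reaction. % nitrite is based on a theoretical maximum of 2 mol NO/mol compound, mean of n = 3.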
# [2] = Induction of HNO release in phosphate buffer saline after 48 hrs by phosphine-trapping based LC-MS assay relative to control; assay type: physicochemical
# Procedure, shortened: (§1)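 Test compound (20 µM final) was incubated in PBS pH 7.4 containing 7.5% DMSO with a phosphine HNO trap (1 mM final) and 4-hydroxybenzophenone internal standard (5.05 µM), in a sealed vial at 37 °C for 2 h or 48 h. The reaction was quenched with H2O2, dried, and redissolved in methanol. HNO-derived amide was quantified by ESI-negative LC-MS against a standard curve. % is of a theoretical 1 mol HNO/mol, mean of triplicates.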
# [3] = Induction of HNO release in phosphate buffer saline after 2 hrs by phosphine-trapping based LC-MS assay relative to control; assay type: physicochemical; procedure, shortened: as §1
# [4] = Induction of nitric oxide release in phosphate buffer solution after 2 to 4 hrs by Griess method relative to control; assay type: physicochemical
# Procedure, shortened: (§2)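 Test compound at 5.0 × 10^-2 mM in PBS pH 7.4 at 37 °C for 2 or 4 h. Nitrite formed from NO was quantified by the Griess reaction and expressed as % of a theoretical maximum of 2 mol NO/mol compound; mean of n = 3.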
# Heart [5] = experiment: Ionotropic activity in C57BL/6 mouse heart assessed as increase in coronary flow rate at 10 uM after 20 mins by hemodynamic analysis relative to control; assay type: functional
# Procedure, shortened: (§3)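 Isolated C57BL/6 mouse hearts perfused retrogradely (Langendorff) at constant pressure (90 cm H2O) with 95% O2/5% CO2-aerated Krebs-Henseleit buffer at 37 °C. After 20 min stabilization, hearts were perfused with compound at 10 or 100 µM for 20 min. Measured: heart rate, rates of contraction and relaxation, LVDP and coronary flow. Comparison to baseline; mean ± SEM, n = 4.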
# Heart [6] = experiment: Ionotropic activity in C57BL/6 mouse heart assessed as rate of contraction at 100 uM after 20 mins by hemodynamic analysis (reference value: 4178 +/- 141 cmH2O/ms); assay type: functional; procedure, shortened: as §3
# [7] = Induction of nitric oxide release in phosphate buffer solution after 2 hrs by Griess method relative to control; assay type: physicochemical; procedure, shortened: as §2
# Heart [8] = experiment: Ionotropic activity in C57BL/6 mouse heart assessed as coronary flow rate at 100 uM after 20 mins by hemodynamic analysis (reference value: 2.62 +/- 0.1 ml/min); assay type: functional; procedure, shortened: as §3
# Heart [9] = experiment: Ionotropic activity in C57BL/6 mouse heart assessed as heart rate at 100 uM after 20 mins by hemodynamic analysis (reference value: 342 +/- 11 bpm); assay type: functional; procedure, shortened: as §3
# Mus musculus [10] = experiment: Effect on cardiac hemodynamic parameter in C57 black mouse assessed as heart rate at 13.7 to 60.345 umol/kg, po after 3 hrs (reference value: 448 +/- 72 bpm); assay type: functional
# Mus musculus [11] = experiment: Antihypertensive activity in C57 black mouse assessed as mean blood pressure at 13.7 to 60.345 umol/kg, po after 6 hrs (reference value: 105.7 +/- 9.3 mmHg); assay type: functional
# Mus musculus [12] = experiment: Antihypertensive activity in C57 black mouse assessed as diastolic blood pressure at 13.7 to 60.345 umol/kg, po after 6 hrs (reference value: 85.3 +/- 11.5 mmHg); assay type: functional, Artery
# Mus musculus [13] = experiment: Antihypertensive activity in C57 black mouse assessed as diastolic blood pressure at 13.7 to 60.345 umol/kg, po after 3 hrs (reference value: 77.2 +/- 11.3 mmHg); assay type: functional, Artery
# Mus musculus [14] = experiment: Antihypertensive activity in C57 black mouse assessed as systolic blood pressure at 13.7 to 60.345 umol/kg, po after 1 hr (reference value: 126.5 +/- 9.4 mmHg); assay type: functional, Artery
# Mus musculus [15] = experiment: Effect on cardiac hemodynamic parameter in C57 black mouse assessed as heart rate at 13.7 to 60.345 umol/kg, po after 3 hrs (reference value: 439 +/- 73 bpm); assay type: functional
# Heart [16] = experiment: Positive ionotropic activity in C57BL/6 mouse heart assessed as left ventricular developing pressure at 100 uM after 20 mins by hemodynamic analysis (reference value: 169 +/- 2 cmH2O); assay type: functional; procedure, shortened: as §3
# Heart [17] = experiment: Ionotropic activity in C57BL/6 mouse heart assessed as increase in rate of relaxation at 10 uM after 20 mins by hemodynamic analysis relative to control; assay type: functional; design: scale not given: the % may be the effect or the level left; procedure, shortened: as §3
# Mus musculus [18] = experiment: Antihypertensive activity in C57 black mouse assessed as systolic blood pressure at 13.7 to 60.345 umol/kg, po after 6 hrs (reference value: 126.2 +/- 7.2 mmHg); assay type: functional, Artery
# Mus musculus [19] = experiment: Antihypertensive activity in C57 black mouse assessed as mean blood pressure at 13.7 to 60.345 umol/kg, po after 3 hrs (reference value: 97.5 +/- 8.7 mmHg); assay type: functional
# [20] = Induction of nitric oxide release in phosphate buffer solution after 4 hrs by Griess method relative to control; assay type: physicochemical; procedure, shortened: as §2
# Mus musculus [21] = experiment: Antihypertensive activity in C57 black mouse assessed as diastolic blood pressure at 13.7 to 60.345 umol/kg, po after 1 hr (reference value: 85.5 +/- 12.6 mmHg); assay type: functional, Artery
# Mus musculus [22] = experiment: Effect on cardiac hemodynamic parameter in C57 black mouse assessed as heart rate at 13.7 to 60.345 umol/kg, po after 1 hr (reference value: 449 +/- 40 bpm); assay type: functional
# Heart [23] = experiment: Ionotropic activity in C57BL/6 mouse heart assessed as increase in rate of contraction at 10 uM after 20 mins by hemodynamic analysis relative to control; assay type: functional; procedure, shortened: as §3
# Mus musculus [24] = experiment: Antihypertensive activity in C57 black mouse assessed as systolic blood pressure at 13.7 to 60.345 umol/kg, po after 3 hrs (reference value: 118.3 +/- 6.1 mmHg); assay type: functional, Artery
# Heart [25] = experiment: Ionotropic activity in C57BL/6 mouse heart assessed as decrease in heart rate at 10 uM after 20 mins by hemodynamic analysis relative to control; assay type: functional; design: scale not given: the % may be the effect or the level left; procedure, shortened: as §3
# [26] = Ratio of IPA/No half life to compound half life in phosphate buffered saline at pH 7.4; assay type: physicochemical; settings: buffer
# Heart [27] = experiment: Ionotropic activity in C57BL/6 mouse heart assessed as rate of relaxation at 100 uM after 20 mins by hemodynamic analysis (reference value: -3318 +/- 161 cmH2O/ms); assay type: functional; procedure, shortened: as §3
# Mus musculus [28] = experiment: Antihypertensive activity in C57 black mouse assessed as mean blood pressure at 13.7 to 60.345 umol/kg, po after 1 hr (reference value: 106 +/- 11 mmHg); assay type: functional
# [29] = Half life of the compound in phosphate buffered saline at 300 uM after 24 hrs at pH 7.4 by diazeniumdiolate chromophore-based UV-Vis spectrophotometric analysis; assay type: physicochemical
# Procedure, shortened: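 Compound at 300 µM final (added from 6 mM DMSO stock; 5% DMSO final) in pH 7.4 phosphate buffer, stirred at 37 °C for 0-24 h. Spectra scanned at 200-400 nm over time. Decay of the diazeniumdiolate absorbance at 259 nm was fitted as first order by linear regression of ln(At − A∞) versus time, and t1/2 = ln2/k.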
# Heart [30] = experiment: Positive ionotropic activity in C57BL/6 mouse heart assessed as increase in left ventricular developing pressure at 10 uM after 20 mins by hemodynamic analysis relative to control; assay type: functional; procedure, shortened: as §3
# [31] = Induction of HNO release in phosphate buffer saline after 2 to 4 hrs by phosphine-trapping based LC-MS assay relative to control; assay type: physicochemical
# Procedure, shortened: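 HNO trapping assay. Test compound at 20 µM with phosphine trap at 1 mM and 4-hydroxybenzophenone internal standard at 5.05 µM, in PBS pH 7.4 containing 7.5% DMSO, sealed, 37 °C. Quenched with H2O2, then dried and redissolved in methanol. HNO-derived amide quantified by ESI-negative LC-MS against a standard curve (0.2-10 µg/mL). Result is % of 1 mol HNO/mol compound; mean of triplicates.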
structure (smiles),measurement,setting,value
CC(C)N[N+]([O-])=N[O-].[Na+],Activity,[1],62%
same,Activity,[2],5.1%
same,Activity,[3],5.4%
CN(N=O)c1ccc(C#N)cc1,Activity,[4],100%
[Na+].[O-]/N=[N+](/[O-])N1C2CCC1c1ccccc12,Activity,Heart [5],53%
same,Activity,Heart [6],5547 cmH2O/ms
same,Activity,[7],19%
same,Activity,Heart [8],3.92 mL/min
same,Activity,Heart [9],307 bpm
same,Activity,Mus musculus [10],554 bpm
same,Activity,Mus musculus [11],101.1 mmHg
same,Activity,Mus musculus [12],87.2 mmHg
same,Activity,Mus musculus [13],75.4 mmHg
same,Activity,Mus musculus [14],105.5 mmHg
same,Activity,Mus musculus [15],466 bpm
same,Activity,Heart [16],213 cmH2O
same,Activity,Heart [17],9%
same,Activity,Mus musculus [18],128.9 mmHg
same,Activity,Mus musculus [19],85.8 mmHg
same,Activity,[2],20.2%
same,Activity,[20],21.5%
same,Activity,[3],22.3%
same,Activity,Mus musculus [21],70.6 mmHg
same,Activity,Mus musculus [22],605 bpm
same,Activity,Heart [23],30%
same,Activity,Mus musculus [24],106.5 mmHg
same,Activity,Heart [25],22%
same,Ratio,[26],7.7
same,Activity,Heart [27],-3945 cmH2O/ms
same,Activity,Mus musculus [28],82.3 mmHg
same,half-life at 300 µM,[29],17.8 min
same,Activity,Heart [30],24%
CN(c1ccc(C#N)cc1)N(O)N=O,Activity,[31],100%
same,half-life at 300 µM,[29],11 min
[Na+].[Na+].[O-][N+]([O-])=NO [ANGELI'S SALT],Activity,[7],21.3%
same,Activity,[2],85.7%
same,Activity,[20],20.8%
same,Activity,[3],85.9%
